Sampled rows, rich in hits. Any-hit rate of the full collection: about 12%.
L major viab = inhibitors of Leishmania major promastigote growth; Leishmania major promastigotes, resazurin fluorescence viability; inhibition, % at 10 µM; 200,000 tested, 9% active;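 note: promastigotes grown with compound for 44 hours at 28 °C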
Rad51 HR inh = blocks human Rad51 in homologous recombination; Q06609; inhibition, % at 10 µM; hRad51 DNA strand exchange, fluorescence dequenching; 200,000 tested, 0.085% active;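 active = inhibition above 40% at the single screening dose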
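Test system: preformed human Rad51 ssDNA filaments. Compound dosing: single dose, 10 µM final compound. Incubation: filaments 15 min 37 °C, then compound 30 min. Technique: FRET fluorescence dequenching, excitation 485 nm, emission 520 nm. Read-out basis: percent inhibition from fluorescence, normalised to plate control and blank means. Benchmarks: plate controls and plate blanks.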
PKD1 kinase inh = inhibitors of human PKD1 kinase; Q15139; PKD1 kinase fluorescence polarization assay; inhibition, % (no concentration beside the values); 200,000 tested, 0.056% active; AID 797
Target sequence (Q15139 whole entry, looked up): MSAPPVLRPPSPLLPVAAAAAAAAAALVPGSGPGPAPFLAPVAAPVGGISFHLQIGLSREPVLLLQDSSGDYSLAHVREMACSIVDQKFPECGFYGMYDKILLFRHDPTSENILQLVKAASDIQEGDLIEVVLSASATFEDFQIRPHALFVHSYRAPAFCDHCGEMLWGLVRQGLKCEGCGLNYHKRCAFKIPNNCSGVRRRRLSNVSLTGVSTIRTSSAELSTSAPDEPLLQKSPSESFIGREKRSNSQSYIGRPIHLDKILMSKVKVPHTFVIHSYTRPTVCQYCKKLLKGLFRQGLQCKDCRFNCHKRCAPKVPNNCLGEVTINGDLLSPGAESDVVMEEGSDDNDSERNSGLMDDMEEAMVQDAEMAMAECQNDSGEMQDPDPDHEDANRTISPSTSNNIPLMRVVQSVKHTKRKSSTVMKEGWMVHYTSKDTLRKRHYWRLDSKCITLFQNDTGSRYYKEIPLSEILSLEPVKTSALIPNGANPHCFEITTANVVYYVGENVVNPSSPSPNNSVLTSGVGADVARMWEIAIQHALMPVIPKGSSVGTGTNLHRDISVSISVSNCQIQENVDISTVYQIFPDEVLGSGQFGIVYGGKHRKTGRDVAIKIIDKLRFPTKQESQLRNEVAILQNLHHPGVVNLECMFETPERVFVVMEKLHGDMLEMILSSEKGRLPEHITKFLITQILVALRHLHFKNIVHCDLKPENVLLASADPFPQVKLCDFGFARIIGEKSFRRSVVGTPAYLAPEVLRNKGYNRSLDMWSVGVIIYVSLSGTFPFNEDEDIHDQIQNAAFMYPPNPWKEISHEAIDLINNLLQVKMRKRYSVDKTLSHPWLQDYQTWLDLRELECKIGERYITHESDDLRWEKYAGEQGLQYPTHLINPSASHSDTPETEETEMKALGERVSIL
Arbovirus anti = arbovirus infection inhibition; inhibition, % at 10 µM; AID 1251; arbovirus infection cell-based antiviral screen; 200,000 tested, 0.37% active; in the data active = inhibition above about 30%
Wee1 stabilizer = inhibitors of human Wee1 degradation; P30291; HeLa Luc-Wee1K328M stability, luciferase luminescence; 100% = proteasome inhibitor MG132 effect; reporter increase, % at 5 µM; 220,000 tested, 1.2% active;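 active = activation above the mean of all tested compounds plus 3 SD, set per screening run, cut at about 8.8% in these data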;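 note: cells exposed to compound for 20 h before luminescence read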
CHOP inhibitor = blocks CHOP induction under ER stress; inhibition, % at 10 µM; CHO-K1 CHOP-promoter luciferase, tunicamycin-induced, 15-18 h; 220,000 tested, 3.8% active;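 active = compounds that reduced the stress-induced luciferase reporter signal by more than about 70% of percent inhibition, limit read from the data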
L major 1uM = blocks Leishmania major promastigote growth at 1 uM, repeat screen; 1,100 tested, 13% active; L. major promastigote growth, resazurin fluorescence, 48 h; shares compounds with L major viab; inhibition, % at 1 µM; AID 1258;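 active = inhibition above about 50% in both repeat tests, limit read from the data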
A number is an active result. Cut-off read from the data, not from the text of the source, unless noted: active = inhibition above about 50%; inactive = the rest.

Results for COc1ccc(NC(=S)NC2CCN(Cc3ccccc3)CC2)cc1OC ?
L major viab: inactive; Rad51 HR inh: inactive; PKD1 kinase inh: inactive; Arbovirus anti: inactive; Wee1 stabilizer: inactive; CHOP inhibitor: inactive

Results for Cn1cnc([N+](=O)[O-])c1N=C(N)N ?
Rad51 HR inh: inactive; Wee1 stabilizer: inactive; CHOP inhibitor: inactive

Results for COC(=O)C[N+](C)(C)CC#Cc1ccccc1 ?
L major viab: 52.9; Rad51 HR inh: inactive; PKD1 kinase inh: inactive; Arbovirus anti: inactive; Wee1 stabilizer: inactive; CHOP inhibitor: inactive; L major 1uM: inactive

How did C=CC[N+](C)(C)CCCNC(=O)/C=N/O do in these assays?
L major viab: 73; Rad51 HR inh: inactive; PKD1 kinase inh: inactive; Arbovirus anti: inactive; Wee1 stabilizer: inactive; CHOP inhibitor: inactive; L major 1uM: inactive

Results for CCN(CC)CCOC(=O)C12CC3CC(CC(C3)C1)C2 ?
L major viab: 97.0; Rad51 HR inh: inactive; PKD1 kinase inh: inactive; Arbovirus anti: inactive; Wee1 stabilizer: inactive; CHOP inhibitor: inactive; L major 1uM: inactive

What do the screens show for `O=C1C(=O)N(CC2CCCO2)C(c2ccccc2[N+](=O)[O-])/C1=C(/O)c1ccccc1` (stereo unspecified)?
L major viab: inactive; Rad51 HR inh: inactive; PKD1 kinase inh: inactive; Arbovirus anti: inactive; Wee1 stabilizer: inactive; CHOP inhibitor: inactive

What do the screens show for `CCOC(=O)c1nc2cc3n(c(C)c-2c1C)C(C)C(C)=C3C` (stereo unspecified)?
L major viab: 67; Rad51 HR inh: inactive; PKD1 kinase inh: inactive; Arbovirus anti: inactive; Wee1 stabilizer: inactive; CHOP inhibitor: inactive; L major 1uM: inactive

What do the screens show for `CCOC(=O)c1sc(=S)sc1SCc1cccc(C(F)(F)F)c1`?
L major viab: 61; Rad51 HR inh: inactive; PKD1 kinase inh: inactive; Arbovirus anti: inactive; Wee1 stabilizer: inactive; CHOP inhibitor: inactive; L major 1uM: inactive

How did Fc1cccc(CN2CCN(Cc3nc(-c4cnccn4)no3)CC2)c1 do in these assays?
L major viab: inactive; Rad51 HR inh: inactive; PKD1 kinase inh: inactive; Arbovirus anti: inactive; Wee1 stabilizer: inactive; CHOP inhibitor: inactive

What do the screens show for `CC(C)(C)c1ccc(-c2nc(C=O)c3ccccn23)cc1`?
L major viab: 63.2; PKD1 kinase inh: inactive; Arbovirus anti: inactive; Wee1 stabilizer: inactive; CHOP inhibitor: inactive; L major 1uM: inactive

What do the screens show for `CN1CC(c2ccccn2)C2(SC(=S)N(Cc3ccccc3)C2=O)C12C(=O)Nc1ccccc12` (stereo unspecified)?
L major viab: 100; Rad51 HR inh: inactive; PKD1 kinase inh: inactive; Arbovirus anti: inactive; Wee1 stabilizer: inactive; CHOP inhibitor: inactive; L major 1uM: inactive

How did Cc1cccc(-n2c3nc(=O)[nH]c(=O)c-3cc3cc([N+](=O)[O-])ccc32)c1 do in these assays?
L major viab: 95; Rad51 HR inh: inactive; PKD1 kinase inh: inactive; Arbovirus anti: 38; Wee1 stabilizer: inactive; CHOP inhibitor: inactive; L major 1uM: inactive

Results for COC(=O)c1cc(C)sc1NC(=O)C1CC(=O)NN1Cc1ccccc1 (stereo unspecified) ?
L major viab: 95; Rad51 HR inh: inactive; PKD1 kinase inh: inactive; Arbovirus anti: inactive; Wee1 stabilizer: inactive; CHOP inhibitor: inactive; L major 1uM: inactive

Results for Cc1c(N=C2N=C(NC(=O)c3ccc(F)cc3)c3ccccc32)c(=O)n(-c2ccccc2)n1C ?
L major viab: inactive; Rad51 HR inh: inactive; PKD1 kinase inh: inactive; Arbovirus anti: inactive; Wee1 stabilizer: inactive; CHOP inhibitor: inactive

What do the screens show for `O=C(CN1CCCC1)Nc1ccc2c(c1)CCC2`?
L major viab: inactive; Rad51 HR inh: inactive; PKD1 kinase inh: inactive; Arbovirus anti: inactive; Wee1 stabilizer: inactive; CHOP inhibitor: inactive

How did CCOC(=O)c1sc2nccc(OC)c2c1N=CN(C)C do in these assays?
L major viab: inactive; Rad51 HR inh: inactive; PKD1 kinase inh: inactive; Arbovirus anti: inactive; Wee1 stabilizer: inactive; CHOP inhibitor: inactive

What do the screens show for `COC(=O)C(=C/C(C)=C/c1cccs1)C(=O)OC`?
L major viab: 62.0; Rad51 HR inh: inactive; PKD1 kinase inh: inactive; Arbovirus anti: inactive; Wee1 stabilizer: inactive; CHOP inhibitor: inactive; L major 1uM: inactive

Results for O=C(O)c1ccc(N=NN2CCCCCC2)cc1 ?
L major viab: 58.7; Rad51 HR inh: inactive; PKD1 kinase inh: inactive; Arbovirus anti: inactive; Wee1 stabilizer: inactive; CHOP inhibitor: inactive; L major 1uM: inactive

Results for CCCN(CCC)CC(O)CN1C(=O)N(CN2C(=O)N(CC(O)CN(CCC)CCC)C(=O)C2(C)C)C(C)(C)C1=O (stereo unspecified) ?
L major viab: inactive; Rad51 HR inh: inactive; PKD1 kinase inh: inactive; Arbovirus anti: inactive; Wee1 stabilizer: inactive; CHOP inhibitor: inactive

How did Cc1cccc(C(=O)Nc2nnc(-c3ccncc3)o2)c1 do in these assays?
L major viab: inactive; Rad51 HR inh: inactive; PKD1 kinase inh: inactive; Arbovirus anti: inactive; Wee1 stabilizer: inactive; CHOP inhibitor: inactive

What do the screens show for `Cc1ccc(NC(=S)NC(NC(=O)c2ccco2)C(Cl)(Cl)Cl)cc1` (stereo unspecified)?
L major viab: 83; Rad51 HR inh: inactive; PKD1 kinase inh: inactive; Arbovirus anti: inactive; Wee1 stabilizer: inactive; CHOP inhibitor: inactive; L major 1uM: inactive

How did Nc1cc(=O)[nH]c(SCC(=O)NNC(=O)Cc2ccccc2)n1 do in these assays?
L major viab: inactive; Rad51 HR inh: inactive; PKD1 kinase inh: inactive; Arbovirus anti: inactive; Wee1 stabilizer: inactive; CHOP inhibitor: inactive

What do the screens show for `COc1ccc(-c2cc(Nc3ccccc3NC(=O)C(F)(F)F)n(CCC#N)n2)cc1`?
L major viab: 62.6; Rad51 HR inh: inactive; PKD1 kinase inh: inactive; Arbovirus anti: inactive; Wee1 stabilizer: inactive; CHOP inhibitor: inactive; L major 1uM: inactive

Results for Nc1ccc2nc(SCc3ccc([N+](=O)[O-])cc3)sc2c1 ?
L major viab: 68.6; PKD1 kinase inh: inactive; Arbovirus anti: inactive; Wee1 stabilizer: inactive; CHOP inhibitor: inactive; L major 1uM: inactive

Results for N=C(N)CCCOc1ccccc1-c1ccccc1 ?
L major viab: 53.2; Rad51 HR inh: inactive; PKD1 kinase inh: inactive; Arbovirus anti: inactive; Wee1 stabilizer: inactive; CHOP inhibitor: inactive; L major 1uM: inactive

What do the screens show for `NCCCCCc1nnc(SCc2cccc(Cl)c2)o1`?
L major viab: 98.2; Rad51 HR inh: inactive; PKD1 kinase inh: inactive; Arbovirus anti: inactive; Wee1 stabilizer: inactive; CHOP inhibitor: inactive; L major 1uM: inactive

Results for CCSC1=C(C#N)C(c2cccc(OC)c2)CC(=O)N1 (stereo unspecified) ?
L major viab: inactive; Rad51 HR inh: inactive; PKD1 kinase inh: inactive; Arbovirus anti: inactive; Wee1 stabilizer: inactive; CHOP inhibitor: inactive

How did Nn1c(-c2ccccc2Cl)nnc1-c1ccccc1Cl do in these assays?
L major viab: 76; Rad51 HR inh: inactive; PKD1 kinase inh: inactive; Arbovirus anti: inactive; Wee1 stabilizer: inactive; CHOP inhibitor: inactive; L major 1uM: inactive

What do the screens show for `CN(C)C(=O)COC(=O)c1ccccc1NC(=O)c1ccco1`?
L major viab: inactive; Rad51 HR inh: inactive; PKD1 kinase inh: inactive; Arbovirus anti: inactive; Wee1 stabilizer: inactive; CHOP inhibitor: inactive

High-throughput results as filed in PubChem.
